# Laboratory results as given in ChEMBL document CHEMBL4316595, “Synthesis and structure-activity relationship studies of parthenolide derivatives as potential anti-triple negative breast cancer agents” (Eur J Med Chem, 2019).
# pIC50: −log10 of the molar value. Where a name gives a salt, the structure may show the parent alone. Active and inactive are the calls of the source. The rule behind the calls is not given here.
# What was measured:
# MDA-MB-231 [1] = test: Antiproliferative activity against human MDA-MB-231 cells measured after 72 hrs by MTT assay; format: functional, cell-based; conditions: MDA-MB-231, 72 h
# In short: (§1)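 MTT antiproliferation assay on human breast cancer lines MDA-MB-231, SUM-159, MCF-7 and Bcap-37 and on mouse 4T1 breast cancer cells. IC50 values were taken from the MTT read-out. Adriamycin served as the positive control.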
# MDA-MB-231 [2] = test: Potency index, ratio of parthenolide IC50 to test compound IC50 for human MDA-MB-231 cells; format: functional
# SUM-159-PT [3] = test: Antiproliferative activity against human SUM159 cells measured after 72 hrs by MTT assay; format: functional, cell-based; in short: as §1
# MCF7 [4] = test: Antiproliferative activity against human MCF7 cells measured after 72 hrs by MTT assay; format: functional, cell-based; conditions: MCF7, 72 h; in short: as §1
# Bcap37 [5] = test: Antiproliferative activity against human Bcap37 cells measured after 72 hrs by MTT assay; format: functional, cell-based; conditions: Bcap37, 72 h; in short: as §1
# 4T1 [6] = test: Antiproliferative activity against mouse 4T1 cells measured after 72 hrs by MTT assay; format: functional, cell-based; conditions: 4T1, 72 h; in short: as §1
# SUM-159-PT [7] = test: Potency index, ratio of parthenolide IC50 to test compound IC50 for human SUM159 cells; format: functional
# MCF7 [8] = test: Potency index, ratio of parthenolide IC50 to test compound IC50 for human MCF7 cells; format: functional
# Bcap37 [9] = test: Potency index, ratio of parthenolide IC50 to test compound IC50 for human Bcap37 cells; format: functional
# 4T1 [10] = test: Potency index, ratio of parthenolide IC50 to test compound IC50 for mouse 4T1 cells; format: functional
# NIH3T3 = test: Cytotoxicity against mouse 3T3 cells measured after 72 hrs by MTT assay; format: cell-based; conditions: NIH3T3, 72 h
# In short: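 Cytotoxicity was measured by MTT on normal 3T3 mouse embryonic fibroblasts, with IC50 from the MTT read-out.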
# [11] = Therapeutic index, ratio of IC50 for mouse 3T3 cells to IC50 for mouse 4T1 cells; format: toxicity; conditions: 3T3 cells and 4T1 cells, read-out: Ratio IC50
# SUM-159-PT [12] = test: Cell cycle arrest in human SUM159 cells assessed as decrease in G2/M-phase accumulation at […] measured after 48 hrs by propidium iodide staining based flow cytometry; format: functional
# In short: (§2)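 SUM-159 cells were treated for 48 h. Cell cycle distribution (G1, S, G2/M) was measured by flow cytometry and compared with an untreated control group.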
# SUM-159-PT [13] = test: Cell cycle arrest in human SUM159 cells assessed as increase in G1-phase accumulation at […] measured after 48 hrs by propidium iodide staining based flow cytometry; format: functional; in short: as §2
# SUM-159-PT [14] = test: Cell cycle arrest in human SUM159 cells assessed as down regulation of CHK2 expression at 0.1 to 0.2 uM measured after 48 hrs by Western blot analysis; format: functional, cell-based
# [15] = biological target: Serine/threonine-protein kinase Chk2 (Homo sapiens) (UniProt O96017); test: Inhibition of Chk2 phosphorylation in human SUM159 cells at 0.1 to 0.2 uM measured after 48 hrs by Western blot analysis; format: cell-based
# Chain of Serine/threonine-protein kinase Chk2 (Homo sapiens) (O96017 whole entry): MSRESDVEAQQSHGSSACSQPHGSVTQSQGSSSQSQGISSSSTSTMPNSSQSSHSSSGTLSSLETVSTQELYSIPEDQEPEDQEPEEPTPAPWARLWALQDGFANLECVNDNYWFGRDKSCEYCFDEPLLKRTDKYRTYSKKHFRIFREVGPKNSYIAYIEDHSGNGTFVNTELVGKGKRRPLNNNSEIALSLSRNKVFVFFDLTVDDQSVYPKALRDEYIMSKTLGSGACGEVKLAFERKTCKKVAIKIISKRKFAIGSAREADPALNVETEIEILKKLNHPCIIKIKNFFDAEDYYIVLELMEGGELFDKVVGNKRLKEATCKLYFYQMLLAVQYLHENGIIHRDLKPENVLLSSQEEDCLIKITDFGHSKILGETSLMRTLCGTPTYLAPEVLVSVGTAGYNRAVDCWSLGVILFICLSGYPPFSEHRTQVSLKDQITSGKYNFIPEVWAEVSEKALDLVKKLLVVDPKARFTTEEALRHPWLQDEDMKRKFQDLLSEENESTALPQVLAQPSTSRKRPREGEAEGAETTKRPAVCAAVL
# SUM-159-PT [16] = test: Cell cycle arrest in human SUM159 cells assessed as down regulation of CHK1 expression at 0.1 to 0.2 uM measured after 48 hrs by Western blot analysis; format: functional, cell-based
# [17] = biological target: T1, Serine/threonine-protein kinase Chk1 (Homo sapiens) (UniProt O14757); test: Inhibition of Chk1 phosphorylation in human SUM159 cells at 0.1 to 0.2 uM measured after 48 hrs by Western blot analysis; format: cell-based
# T1 sequence (whole entry): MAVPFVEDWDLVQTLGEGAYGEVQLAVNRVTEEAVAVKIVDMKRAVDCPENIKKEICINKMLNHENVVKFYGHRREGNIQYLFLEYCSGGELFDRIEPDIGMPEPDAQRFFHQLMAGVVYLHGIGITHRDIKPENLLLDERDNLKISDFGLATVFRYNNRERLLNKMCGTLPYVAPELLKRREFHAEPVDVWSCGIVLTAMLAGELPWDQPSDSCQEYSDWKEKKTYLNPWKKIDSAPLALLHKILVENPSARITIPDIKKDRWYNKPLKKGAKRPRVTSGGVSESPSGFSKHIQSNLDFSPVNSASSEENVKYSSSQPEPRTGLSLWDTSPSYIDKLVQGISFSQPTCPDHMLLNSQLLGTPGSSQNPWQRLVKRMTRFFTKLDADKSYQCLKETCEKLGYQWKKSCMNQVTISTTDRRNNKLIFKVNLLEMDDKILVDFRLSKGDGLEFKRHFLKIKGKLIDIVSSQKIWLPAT
# [18] = biological target: Cyclin-dependent kinase 1 (Homo sapiens) (UniProt P06493); test: Inhibition of CDC2 phosphorylation in human SUM159 cells at 0.1 to 0.2 uM measured after 48 hrs by Western blot analysis; format: cell-based
# Chain of Cyclin-dependent kinase 1 (Homo sapiens) (P06493 whole entry, looked up): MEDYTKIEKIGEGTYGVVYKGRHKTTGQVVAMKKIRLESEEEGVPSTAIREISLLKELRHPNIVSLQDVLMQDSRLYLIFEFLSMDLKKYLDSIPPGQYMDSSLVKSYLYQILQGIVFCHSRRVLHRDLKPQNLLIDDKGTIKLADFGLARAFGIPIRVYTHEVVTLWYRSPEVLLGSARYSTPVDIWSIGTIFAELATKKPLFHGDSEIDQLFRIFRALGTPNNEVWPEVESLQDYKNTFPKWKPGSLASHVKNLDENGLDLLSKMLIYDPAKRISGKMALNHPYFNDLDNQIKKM
# SUM-159-PT [19] = test: Cell cycle arrest in human SUM159 cells assessed as up regulation of P27 expression at 0.1 to 0.2 uM measured after 48 hrs by Western blot analysis; format: functional, cell-based
# SUM-159-PT [20] = test: Induction of apoptosis in human SUM159 cells assessed as viable cells at 0.2 uM measured after 48 hrs by Annexin-V APC/propidium iodide staining based flow cytometry (reference value: 95.9%); format: functional; conditions: read-out: Activity
# In short: (§3)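 SUM-159 cells were exposed at 0, 0.2 and 0.5 µM, then stained with annexin V/PI and analysed by flow cytometry. Early apoptosis was annexin V+/PI−, late apoptosis annexin V+/PI+, and total apoptosis was the sum of the two.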
# SUM-159-PT [21] = test: Induction of apoptosis in human SUM159 cells assessed as early apoptotic cells at 0.2 uM measured after 48 hrs by Annexin-V APC/propidium iodide staining based flow cytometry (reference value: 2.5%); format: functional; in short: as §3
# SUM-159-PT [22] = test: Induction of apoptosis in human SUM159 cells assessed as late apoptotic cells at 0.2 uM measured after 48 hrs by Annexin-V APC/propidium iodide staining based flow cytometry (reference value: 1.45%); format: functional; in short: as §3
# SUM-159-PT [23] = test: Induction of apoptosis in human SUM159 cells assessed as necrotic cells at 0.2 uM measured after 48 hrs by Annexin-V APC/propidium iodide staining based flow cytometry (reference value: 0.152%); format: functional; in short: as §3
# SUM-159-PT [24] = test: Induction of apoptosis in human SUM159 cells assessed as viable cells at 0.5 uM measured after 48 hrs by Annexin-V APC/propidium iodide staining based flow cytometry (reference value: 95.9%); format: functional; conditions: read-out: Activity; in short: as §3
# SUM-159-PT [25] = test: Induction of apoptosis in human SUM159 cells assessed as early apoptotic cells at 0.5 uM measured after 48 hrs by Annexin-V APC/propidium iodide staining based flow cytometry (reference value: 2.5%); format: functional; in short: as §3
# SUM-159-PT [26] = test: Induction of apoptosis in human SUM159 cells assessed as late apoptotic cells at 0.5 uM measured after 48 hrs by Annexin-V APC/propidium iodide staining based flow cytometry (reference value: 1.45%); format: functional; in short: as §3
# SUM-159-PT [27] = test: Induction of apoptosis in human SUM159 cells assessed as necrotic cells at 0.5 uM measured after 48 hrs by Annexin-V APC/propidium iodide staining based flow cytometry (reference value: 0.152%); format: functional; in short: as §3
# SUM-159-PT [28] = test: Induction of apoptosis in human SUM159 cells assessed as increase in Bax expression measured after 48 hrs by Western blot analysis; format: functional, cell-based
# SUM-159-PT [29] = test: Induction of apoptosis in human SUM159 cells assessed as increase in Bim expression measured after 48 hrs by Western blot analysis; format: functional, cell-based
# SUM-159-PT [30] = test: Induction of apoptosis in human SUM159 cells assessed as increase in cytochrome-C release measured after 48 hrs by Western blot analysis; format: functional, cell-based
# SUM-159-PT [31] = test: Induction of apoptosis in human SUM159 cells assessed as increase in cleaved caspase-9 measured after 48 hrs by Western blot analysis; format: functional, cell-based
# SUM-159-PT [32] = test: Cell cycle arrest in human SUM159 cells assessed as decrease in S-phase accumulation measured after 48 hrs by propidium iodide staining based flow cytometry
# MDA-MB-231 [33] = test: Antiproliferative activity against human MDA-MB-231 cells co-treated with melampomagnolide B at 1:1 molar ratio measured after 72 hrs by MTT assay; conditions: MDA-MB-231, 72 h
structure (smiles),measurement,setting,value
C=C1C(=O)O[C@H]2[C@H]1CC/C(COC(=O)/C=C/c1c(OC)cccc1OC)=C\CC[C@@]1(C)O[C@@H]21,pIC50,MDA-MB-231 [1],6.60
same,Ratio IC50,MDA-MB-231 [2],14
same,pIC50,SUM-159-PT [3],6.70
same,pIC50,MCF7 [4],6.64
same,pIC50,Bcap37 [5],6.57
same,pIC50,4T1 [6],6.66
same,Ratio IC50,SUM-159-PT [7],11.6 - 18.6
same,Ratio IC50,MCF7 [8],11.6 - 18.6
same,Ratio IC50,Bcap37 [9],11.6 - 18.6
same,Ratio IC50,4T1 [10],11.6 - 18.6
same,pIC50,NIH3T3,5.09
same,selectivity ratio,[11],36.9
same,Activity,SUM-159-PT [12],Active
same,Activity,SUM-159-PT [13],Active
same,Activity,SUM-159-PT [14],Active
same,inhibition,[15],Active
same,Activity,SUM-159-PT [16],Active
same,inhibition,[17],Active
same,inhibition,[18],Active
same,Activity,SUM-159-PT [19],Active
same,viability at 0.2 µM,SUM-159-PT [20],96.3%
same,Activity,SUM-159-PT [21],2.93%
same,Activity,SUM-159-PT [22],0.79%
same,Activity,SUM-159-PT [23],0.029%
same,viability at 0.5 µM,SUM-159-PT [24],61.3%
same,Activity,SUM-159-PT [25],30.5%
same,Activity,SUM-159-PT [26],6.07%
same,Activity,SUM-159-PT [27],2.04%
same,Activity,SUM-159-PT [28],Active
same,Activity,SUM-159-PT [29],Active
same,Activity,SUM-159-PT [30],Active
same,Activity,SUM-159-PT [31],Active
same,Activity,SUM-159-PT [32],Active
C=C1C(=O)O[C@@H]2C3O[C@]3(C)CC/C=C(\C)CC[C@@H]12 (some centres not stated),pIC50,MDA-MB-231 [1],5.46
same,pIC50,SUM-159-PT [3],5.51
same,pIC50,MCF7 [4],5.57
same,pIC50,Bcap37 [5],5.33
same,pIC50,4T1 [6],5.39
same,viability at 0.5 µM,SUM-159-PT [24],96.4%
same,Activity,SUM-159-PT [25],2.49%
same,Activity,SUM-159-PT [26],1.1%
same,Activity,SUM-159-PT [27],0.049%
COc1cccc2c1C(=O)c1c(O)c3c(c(O)c1C2=O)C[C@@](O)(C(=O)CO)C[C@@H]3O[C@H]1C[C@H](N)[C@H](O)[C@H](C)O1 [DOXORUBICIN HYDROCHLORIDE],pIC50,MDA-MB-231 [1],6.10
same,pIC50,4T1 [6],6.10
same,pIC50,NIH3T3,6.44
same,selectivity ratio,[11],0.45
C=C1C(=O)O[C@H]2[C@H]1CC/C(COC(=O)/C=C/c1ccccc1)=C\CC[C@@]1(C)O[C@@H]21,pIC50,MDA-MB-231 [1],5.87
same,Ratio IC50,MDA-MB-231 [2],2
C=C1C(=O)O[C@H]2[C@H]1CC/C(COC(=O)/C=C/c1cc(OC)ccc1OC)=C\CC[C@@]1(C)O[C@@H]21,pIC50,MDA-MB-231 [1],6.59
same,Ratio IC50,MDA-MB-231 [2],14
same,pIC50,SUM-159-PT [3],6.59
same,pIC50,MCF7 [4],6.59
same,pIC50,Bcap37 [5],6.26
same,pIC50,4T1 [6],6.47
COc1cccc(OC)c1/C=C/C(=O)O,pIC50,MDA-MB-231 [1],< 4.30
same,pIC50,MDA-MB-231 [33],5.41
C=C1C(=O)O[C@H]2[C@H]1CC/C(COC(=O)/C=C/c1ccccc1OCC)=C\CC[C@@]1(C)O[C@@H]21,pIC50,MDA-MB-231 [1],6.47
same,Ratio IC50,MDA-MB-231 [2],10
same,pIC50,SUM-159-PT [3],6.68
same,pIC50,MCF7 [4],6.54
same,pIC50,Bcap37 [5],6.38
same,pIC50,4T1 [6],6.74
C=C1C(=O)O[C@H]2[C@H]1CC/C(COC(=O)/C=C/c1ccccc1OC)=C\CC[C@@]1(C)O[C@@H]21,pIC50,MDA-MB-231 [1],6.34
same,pIC50,SUM-159-PT [3],6.46
same,pIC50,MCF7 [4],6.38
same,pIC50,Bcap37 [5],6.17
same,pIC50,4T1 [6],6.28
C=C1C(=O)O[C@H]2[C@H]1CC/C(COC(=O)/C=C/c1cccc(C(F)(F)F)c1)=C\CC[C@@]1(C)O[C@@H]21,pIC50,MDA-MB-231 [1],6.08
same,pIC50,SUM-159-PT [3],6.19
same,pIC50,MCF7 [4],5.67
same,pIC50,Bcap37 [5],5.73
same,pIC50,4T1 [6],5.83
